Experimental data from different studies.
Compare with care: the assays were run in different laboratories.
XDH: Xanthine dehydrogenase/oxidase (XDH, Bos taurus, UniProt P80457)
SIRT1: NAD-dependent protein deacetylase sirtuin-1 (SIRT1, Homo sapiens, UniProt Q96EB6)
SPHK2: Sphingosine kinase 2 (SPHK2, Homo sapiens, UniProt Q9NRA0)

For `O=Cc1ccc(O)cc1`, the inhibition was 3.2% (XDH; enzyme activity, inhibitor, absorbance; 100 µg/mL).
With `CCCCCc1cc(=O)c2cc(Cl)cc(Br)c2o1` the inhibition was 9.8% (SIRT1; enzyme activity, inhibitor, fluorescence; 200 µM).
The kinact/KI of `N[C@@H]1CON=C1O` is reported as 8.6 M⁻¹ s⁻¹ (Alanine racemase, biosynthetic (alr, Escherichia coli K-12, UniProt P0A6B4); enzyme activity, inhibitor).
`[H]/N=C(\N)N1CCC[C@H]1c1nc(-c2ccc(OCC=Cc3cccc(C(F)(F)F)c3)c(C(F)(F)F)c2)no1` gave an inhibition of 56% (SPHK2; enzyme activity, inhibitor, radiometric; 0.3 µM).
For `FC(F)(F)Oc1cccc(-c2cnc3ccc(-c4ccncc4)nn23)c1`, the activity vs control was 105% (Tau-tubulin kinase 2 (TTBK2, Homo sapiens, UniProt Q6IQ55); enzyme activity, inhibitor, radiometric; 5 µM).
With `CC(=S)NCCCC[C@H](NC(=O)OCc1ccccc1)C(=O)N[C@@H](Cc1c[nH]c2ccccc12)C(=O)N[C@@H](CCCNC(=N)N)C(N)=O` the inhibition was 64% (SIRT1; enzyme activity, inhibitor; 1 µM).
For `CCCCc1ccc(CCc2ccc(-c3noc([C@@H]4CCCN4C(=N)N)n3)cc2C(F)(F)F)cc1`, the inhibition was 59% (SPHK2; enzyme activity, inhibitor, radiometric; 0.3 µM).
`CC(C)(O)[C@H]1CC[C@H](Nc2ccc3ncc(-c4cccc(C(F)(F)F)c4)n3n2)CC1` gave a remaining activity of 97.7% (Testis-specific serine/threonine-protein kinase 6 (TSSK6, Homo sapiens, UniProt Q9BXA6); enzyme activity, inhibitor; 1 µM).
`CCOC(=O)[C@](CC)(CCCS(=O)(=O)CCOCCOCCNC(=O)OC(C)(C)C)NC(=O)c1ccc(C2CC2)c(Cc2ccc(F)cc2)n1` gave an Emax of 80% (Cannabinoid receptor 2 (Cnr2, Mus musculus, UniProt P47936); cAMP, agonist).
With `O=C1CC(CCc2c[nH]c3ccccc23)Oc2c(Br)cc(Cl)cc21` (centres unmarked) the inhibition was 19% (SIRT1; enzyme activity, inhibitor, fluorescence; 200 µM).
For `Oc1ncnc2[nH]ncc12`, the inhibition was 98.7% (XDH; enzyme activity, inhibitor, absorbance; 50 µg/mL).
With `Cn1c(=O)[nH]c(=O)c2c1nc(S)n2CC(O)COc1ccc(Cl)cc1` (centres unmarked) the kinact/KI was 14800 M⁻¹ s⁻¹ (Legumain (Homo sapiens, UniProt Q99538); enzyme activity, inhibitor, fluorescence).
`C[C@]12CC[C@@H]3c4ccc(O)cc4CC[C@H]3[C@@H]1CC[C@@H]2O` gave a ΔTm of 1.38 °C (Protein disulfide-isomerase (P4HB, Homo sapiens, UniProt P07237); thermal stability, DSF; 100 µM).
The activity vs control of `O=C(Nc1ccc(CN2CCOCC2)c(C(F)(F)F)c1)c1ccc(C#Cc2cccc3cnccc23)cn1` is reported as 140% (Oxidized purine nucleoside triphosphate hydrolase (NUDT1, Homo sapiens, UniProt P36639); enzyme activity, activator; 3 µM).
